Common to all, as to format: functional
Test [1] concerns Mus musculus. In words: Trypanocidal Activity at I.C.E. value 0.50 when administered subcutaneously. A digest of the protocol:
(§1)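 Blood-stage T. rhodesiense infection came from a standard inoculum lethal to all untreated mice. Drug was given by subcutaneous injection to groups of five mice. Survival beyond 30 days counted as cure. […] Sub-curative doses scored 0, and data were normalized at each dose.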

Test [2] has as its system Trypanosoma brucei rhodesiense. In words: In Vitro measurement of inhibition of leucine uptake in cell culture of Trypanosoma rhodesiense. The note with it: read-out: ID50 (the source's name). A digest of the protocol:
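Trypanosomes harvested from infected rats, cultured 3 h with several concentrations of drug, usually 0.1–100 µg/mL. Radiolabeled L-leucine uptake measured. ID50 is the concentration in µg/mL giving 50% inhibition of incorporation.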

Test [3] relates to Mus musculus. In words: Trypanocidal Activity at I.C.E. value 0.23 when administered subcutaneously. In a few lines: as §1
For test [4], the system named is Trypanosoma brucei rhodesiense. The experiment in a line: In Vitro measurement of inhibition of thymidine uptake in cell culture of Trypanosoma rhodesiense. As to conditions: read-out: ID50 (the source's name). A digest of the protocol: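 Parasites harvested from infected rats and incubated 3 h across a drug concentration series, usually 0.1–100 µg/mL. Incorporation of radiolabeled thymidine measured. ID50 is the concentration (µg/mL) producing 50% inhibition.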

For test [5], the system named is Mus musculus. In words: Trypanocidal Activity at I.C.E. value 0.12 when administered perorally.
The test system of test [6] is Mus musculus. The experiment in a line: Trypanocidal Activity at I.C.E. value 0.63 when administered perorally.
In test [7] the test system is Mus musculus. The experiment in a line: Trypanocidal Activity at I.C.E. value 0.54 when administered subcutaneously. In a few lines:
as §1

The test system of test [8] is Mus musculus. In words: Trypanocidal Activity at I.C.E. value 0.61 when administered perorally.
Test [9] concerns Mus musculus. In words: Trypanocidal Activity at I.C.E. value 0.60 when administered subcutaneously. A digest of the protocol:
(§2)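 Mice, in groups of five per dose, were given a standard inoculum of blood-stage T. rhodesiense that is lethal to all untreated controls, then dosed subcutaneously. Usually 11 dose levels were used (2^n × 0.42 mg/kg).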

For test [10], the system named is Mus musculus. The experiment in a line: Trypanocidal Activity at I.C.E. value 0.74 when administered subcutaneously. A digest of the protocol: as §2
The subject of test [11] is Mus musculus. In words: Trypanocidal Activity at I.C.E. value 0.49 when administered perorally.
Test [12] relates to Mus musculus. The experiment in a line: Trypanocidal Activity at I.C.E. value 0.20 when administered subcutaneously.
In test [13] the test system is Mus musculus. In words: Trypanocidal Activity at I.C.E. value 0.36 when administered subcutaneously.
The test system of test [14] is Mus musculus. The experiment in a line: Trypanocidal Activity at I.C.E. value 0.45 when administered perorally.
Test [15] relates to Mus musculus. In words: Trypanocidal Activity at I.C.E. value 0.21 when administered subcutaneously.
For test [16], the system named is Mus musculus. In words: Trypanocidal Activity at I.C.E. value 0.17 when administered perorally.
For test [17], the system named is Mus musculus. In words: Trypanocidal Activity at I.C.E. value 0.19 when administered subcutaneously.
The subject of test [18] is Mus musculus. In words: Trypanocidal Activity at I.C.E. value 0.84 when administered subcutaneously. In a few lines:
as §2

Test [19] relates to Mus musculus. In words: Trypanocidal Activity at I.C.E. value 0.45 when administered subcutaneously. A digest of the protocol:
as §1

Test [20] has as its system Mus musculus. In words: Trypanocidal Activity at I.C.E. value 0.35 when administered perorally.
Test [21] has as its system Mus musculus. In words: Trypanocidal Activity at I.C.E. value 0.40 when administered perorally.
Test [22] deals with Mus musculus. The experiment in a line: Trypanocidal Activity at I.C.E. value 0.46 when administered subcutaneously. In a few lines:
as §1

Test [23] concerns Mus musculus. In words: Trypanocidal Activity at I.C.E. value 0.47 when administered perorally.
For test [24], the system named is Mus musculus. The experiment in a line: Trypanocidal Activity at I.C.E. value 0.48 when administered subcutaneously. In a few lines:
as §1

Test [25] relates to Mus musculus. In words: Trypanocidal Activity at I.C.E. value 0.17 when administered subcutaneously.
For test [26], the system named is Mus musculus. The experiment in a line: Trypanocidal Activity at I.C.E. value 0.24 when administered perorally.
The test system of test [27] is Mus musculus. In words: Trypanocidal Activity at I.C.E. value 0.22 when administered subcutaneously.
Test [28] has as its system Mus musculus. The experiment in a line: Trypanocidal Activity was determined after subcutaneous administration. A digest of the protocol:
as §2

The subject of test [29] is Mus musculus. The experiment in a line: Trypanocidal Activity at I.C.E. value 0.06 when administered perorally.

For the molecule `C[n+]1c(-c2ccc(/C=N/Nc3nc[nH]n3)cc2)cn2ccsc21.[Br-]`, in the test on Mus musculus [1], the CD50 is 13 mg/kg.
Regarding `Br.Cn1c[n+](Cc2ccc(/C=N/NC(=N)N3CCCC3)cc2)c2ccccc21.[Br-]`, the IC50 in [2] came to 0.7 mg/L; in [4] it was 0.6 mg/L. Moreover, the results for the CD50 with Mus musculus [3] and in the test with Mus musculus [5] were 6.6 mg/kg and 424 mg/kg, respectively.
For `Br.Cn1cc[n+](C)c1/C=C/c1ccc(/C=N/NC2=NCCCN2)cc1.[Br-]`, the CD50 in the test on Mus musculus [6] turned out to be 6.6 mg/kg; with Mus musculus [7] it was 0.8 mg/kg.
As for `Br.C[n+]1c(COc2ccc(/C=N/NC3=NCCN3)cc2)cn2ccccc21.[Br-]`, the CD50 is 6.6 mg/kg with Mus musculus [8] and 0.8 mg/kg in the test with Mus musculus [9].
As for `Br.Cc1cccc2n1cc(COc1ccc(/C=N/NC(=N)NO)cc1)[n+]2C.[Br-]`, the CD50 turned out to be 0.8 mg/kg in the test with Mus musculus [10] and 13 mg/kg in the test with Mus musculus [11].
`C=CC[n+]1c(-c2ccc(NC(C)=O)cc2)cn2ccccc21.[Br-]` gave a CD50 with Mus musculus [12] of 26 mg/kg.
For `Br.C[n+]1cccc(COc2ccc(/C=N/NC3=NCCN3)cc2)c1.[Br-]`, the CD50 was found to be 3.3 mg/kg in the test on Mus musculus [13] and 13 mg/kg in the test on Mus musculus [14].
With `Br.C[n+]1ccc(COc2ccc(/C=N/NC3=NCCN3)cc2)cc1.[Br-]`, the CD50 with Mus musculus [5] was determined as 424 mg/kg; with Mus musculus [15], 13 mg/kg.
`Br.C[n+]1ccccc1COc1ccc(/C=N/NC(=N)N2CCCC2)cc1.[Br-]`: the CD50 in the test on Mus musculus [16] amounted to 106 mg/kg; in the test with Mus musculus [17], 0.1 mg/kg.
`Br.Cc1cccc2n1cc(/C=C/c1ccc(/C=N/NC3=NCCCN3)cc1)[n+]2C.[Br-]` displayed a CD50 with Mus musculus [18] of 0.4 mg/kg.
Turning to `Br.C/N=C(\NC)N/N=C/c1ccc(OCc2cn3ccccc3[n+]2C)cc1.[Br-]`, the CD50 with Mus musculus [19] amounted to 0.8 mg/kg; in the test with Mus musculus [20], 53 mg/kg.
Regarding `Br.CCCCSc1ccc2n(c1)cc(-c1ccc(/C=N/NC(=N)NO)cc1)[n+]2C.[Br-]`, the CD50 with Mus musculus [18] was 0.8 mg/kg; with Mus musculus [21], 26 mg/kg.
Turning to `Br.Cc1ccc2n(c1)cc(COc1ccc(/C=N/NC(=N)N3CCCC3)cc1)[n+]2C.[Br-]`, the CD50 with Mus musculus [22] was 0.8 mg/kg; in the test on Mus musculus [11], 13 mg/kg.
`Br.Cc1ccn2cc(-c3ccc(/C=N/NC(=N)N4CCCC4)cc3)[n+](C)c2c1.[Br-]`: the CD50 worked out at 13 mg/kg with Mus musculus [23] and 0.1 mg/kg with Mus musculus [24].
Consider `CC(=O)Nc1ccc(-c2cn3ccccc3[n+]2C)cc1.[I-]`, for which the IC50 in [2] and in test [4] was more than 10 mg/L each time. Besides, the values for the CD50 in the test on Mus musculus [25] and in the test with Mus musculus [26] were 212 mg/kg and 106 mg/kg, respectively.
For the molecule `Br.C[n+]1c(-c2ccc(/C=N/NC(=N)NN3CCOCC3)cc2)cn2ccccc21.[Br-]`, the results for the IC50 in test [2] and in test [4] were 9.7 mg/L and 6.7 mg/L, respectively. Further, the CD50 in the test on Mus musculus [27] was found to be 0.8 mg/kg.
In the test with Mus musculus [28], `CCNC(=N)N/N=C/c1ccc(OCc2n(C)cc[n+]2C)cc1.Cc1ccc(S(=O)(=O)O)cc1.Cc1ccc(S(=O)(=O)[O-])cc1` gave a CD50 of 6.6 mg/kg.
`C[n+]1c(/C=C/c2ccc(/C=N/NC(=N)N3CCCC3)cc2)cn2ccccc21.Cc1ccc(S(=O)(=O)O)cc1.Cc1ccc(S(=O)(=O)[O-])cc1` registered a CD50 in the test with Mus musculus [10] of 0.8 mg/kg.
For `Br.CCNC(=N)N/N=C/c1ccc(OCc2n(C)c3ccccc3[n+]2C)cc1.[Br-]`, the CD50 in the test on Mus musculus [9] is 1.6 mg/kg.
Regarding `Br.Cn1c[n+](Cc2ccc(/C=N/NC(=N)N)cc2)c2ccccc21.[Br-]`, the CD50 in the test with Mus musculus [29] worked out at 424 mg/kg; in the test with Mus musculus [17], 6.6 mg/kg.
